One series relates to NIH3T3. In words: Cytotoxicity against mouse NIH/3T3 cells assessed as cell viability after 96 hrs by SRB assay. Format: cell-based. To be noted: NIH3T3, 96 h.
The nature of series [1]: Cytotoxicity against human 518A2 cells assessed as cell viability after 96 hrs by SRB assay. Format: functional, cell-based.
The next series concerns 8505C. Put plainly: Cytotoxicity against human 8505C cells assessed as cell viability after 96 hrs by SRB assay. Format: functional, cell-based. (In general: The SRB assay estimates cell density from bound dye.)
The nature of series [2]: Cytotoxicity against human A253 cells assessed as cell viability after 96 hrs by SRB assay. It counts as functional, cell-based.
Another series concerns A2780. Put plainly: Cytotoxicity against human A2780 cells assessed as cell viability after 96 hrs by SRB assay. It counts as functional, cell-based.
For a further series, the system named is A549. Put plainly: Cytotoxicity against human A549 cells assessed as cell viability after 96 hrs by SRB assay. Format: functional, cell-based.
The subject of another series is DLD-1. In words: Cytotoxicity against human DLD1 cells assessed as cell viability after 96 hrs by SRB assay. Format: functional, cell-based.
A further series relates to MCF7. Put plainly: Cytotoxicity against human MCF7 cells assessed as cell viability after 96 hrs by SRB assay. Format: functional, cell-based.
Series [3] can be described thus: Cytotoxicity against human Lipo cells assessed as cell viability after 96 hrs by SRB assay. Format: functional, cell-based.
The test system of another series is SW-1736. In words: Cytotoxicity against human SW1736 cells assessed as cell viability after 96 hrs by SRB assay. It counts as functional, cell-based.
Series [4] can be described thus: Solubility of the compound in water/DMSO mixture. It counts as physicochemical. Conditions: water/DMSO mixture; read-out: solubility. In short, it runs like this: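 Solubility was measured in water/DMSO (95:5, v/v) by HPLC with UV/vis detection.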

SMILES strings stand for the structures. In brackets after ≈: the same amount, converted by molar mass. Where only a bound is given, the exact number is not on record here.

One may read the IC50 as the concentration needed to halve the response being measured. In the case of `C#C[C@H](O)[C@]12CC[C@@H](C(=C)C)[C@@H]1[C@H]1CC[C@@H]3[C@@]4(C)CC[C@H](O)C(C)(C)[C@@H]4CC[C@@]3(C)[C@]1(C)CC2`, the IC50 amounted to 10.5 µM in the series on NIH3T3; 15.1 µM in series [1] (Homo sapiens, 518A2, 96 h); 16.1 µM in the series on 8505C (Homo sapiens, 8505C, 96 h); 14.1 µM in series [2] (Homo sapiens, A253, 96 h); 9.7 µM with A2780 (Homo sapiens, A2780, 96 h); 20.4 µM with A549 (Homo sapiens, A549, 96 h). Further, the IC50 with DLD-1 (Homo sapiens, DLD-1, 96 h) is 21.9 µM; with MCF7 (Homo sapiens, MCF7, 96 h), 11.9 µM; in series [3] (Homo sapiens, Lipo, 96 h), 12.9 µM; in the series on SW-1736 (Homo sapiens, SW-1736, 96 h), 13 µM.

In general, solubility refers to how much of the substance goes into solution per volume. For the molecule `C=C(C)[C@@H]1CC[C@]2([C@H](O)C#CCN3CCCC3)CC[C@]3(C)[C@H](CC[C@@H]4[C@@]5(C)CCC(=O)C(C)(C)[C@@H]5CC[C@]43C)[C@@H]12`, the 50% inhibitory concentration (IC50) in the series with NIH3T3 amounted to 6.4 µM; in series [1] (Homo sapiens, 518A2, 96 h), 5.6 µM; in the series with 8505C (Homo sapiens, 8505C, 96 h), 3.4 µM; in [2] (Homo sapiens, A253, 96 h), 3.4 µM; in the series with A2780 (Homo sapiens, A2780, 96 h), 3.6 µM; in the series with A549 (Homo sapiens, A549, 96 h) it was 3.5 µM. Further, the IC50 was found to be 2.6 µM in the series with DLD-1 (Homo sapiens, DLD-1, 96 h); 3.1 µM in the series with MCF7 (Homo sapiens, MCF7, 96 h); 5.6 µM in series [3] (Homo sapiens, Lipo, 96 h); 6 µM with SW-1736 (Homo sapiens, SW-1736, 96 h). The solubility in [4] came out at 182 µg/mL (≈ 332 µM).

For the molecule `C=C(C)[C@@H]1CC[C@]2([C@@H](O)C#CCN(Cc3ccccc3)Cc3ccccc3)CC[C@]3(C)[C@H](CC[C@@H]4[C@@]5(C)CC[C@H](OC(C)=O)C(C)(C)[C@@H]5CC[C@]43C)[C@@H]12`, the IC50 in the series on NIH3T3 is > 70 µM; in [1] (Homo sapiens, 518A2, 96 h), > 30 µM; with 8505C (Homo sapiens, 8505C, 96 h), > 30 µM; in [2] (Homo sapiens, A253, 96 h), > 70 µM; in the series with A2780 (Homo sapiens, A2780, 96 h), > 70 µM; with A549 (Homo sapiens, A549, 96 h) it was > 70 µM. For the same molecule, the half-maximal inhibitory concentration (IC50) was > 70 µM in the series on DLD-1 (Homo sapiens, DLD-1, 96 h); 27.2 µM with MCF7 (Homo sapiens, MCF7, 96 h); > 70 µM in series [3] (Homo sapiens, Lipo, 96 h); > 70 µM with SW-1736 (Homo sapiens, SW-1736, 96 h).

As to `C=C(C)[C@@H]1CC[C@]2([C@H](O)C#CCN3CCNCC3)CC[C@]3(C)[C@H](CC[C@@H]4[C@@]5(C)CC[C@H](OC(C)=O)C(C)(C)[C@@H]5CC[C@]43C)[C@@H]12.Cl`, the IC50 in the series on NIH3T3 came to 4 µM; in [1] (Homo sapiens, 518A2, 96 h), 5 µM; in the series on 8505C (Homo sapiens, 8505C, 96 h) it was 6.9 µM; in series [2] (Homo sapiens, A253, 96 h) it was 4.6 µM; in the series on A2780 (Homo sapiens, A2780, 96 h), 2.7 µM; in the series with A549 (Homo sapiens, A549, 96 h), 6.5 µM. Also, the IC50 with DLD-1 (Homo sapiens, DLD-1, 96 h) turned out to be 5.2 µM; with MCF7 (Homo sapiens, MCF7, 96 h), 2.5 µM; in series [3] (Homo sapiens, Lipo, 96 h) it was 2.7 µM; with SW-1736 (Homo sapiens, SW-1736, 96 h), 7.7 µM. Also, the solubility in [4] came out at 178 µg/mL.

Take `C=CCN(CC#C[C@@H](O)[C@]12CC[C@@H](C(=C)C)[C@@H]1[C@H]1CC[C@@H]3[C@@]4(C)CC[C@H](OC(C)=O)C(C)(C)[C@@H]4CC[C@@]3(C)[C@]1(C)CC2)CC=C` [listing 1 of 2 here]: the IC50 in series [1] (Homo sapiens, 518A2, 96 h) was > 60 µM; in the series on 8505C (Homo sapiens, 8505C, 96 h), > 60 µM; in series [2] (Homo sapiens, A253, 96 h), 43.1 µM; in the series on A2780 (Homo sapiens, A2780, 96 h) it was 18.2 µM; with A549 (a549), > 30 µM; with DLD-1 (Homo sapiens, DLD-1, 96 h), 57.6 µM. Besides, the concentration for half-maximal inhibition (IC50) with MCF7 (Homo sapiens, MCF7, 96 h) was 31.1 µM; in series [3] (lipo) it was 17 µM; with SW-1736 (Homo sapiens, SW-1736, 96 h), 48 µM.

With `C=C(C)[C@@H]1CC[C@]2([C@@H](O)C#CCN3CCCC3)CC[C@]3(C)[C@H](CC[C@@H]4[C@@]5(C)CC[C@H](OC(C)=O)C(C)(C)[C@@H]5CC[C@]43C)[C@@H]12`, the half-inhibitory concentration (IC50) with NIH3T3 came out at 14.5 µM; in [1] (Homo sapiens, 518A2, 96 h), 12.1 µM; in the series on 8505C (Homo sapiens, 8505C, 96 h), 11.1 µM; in [2] (Homo sapiens, A253, 96 h), 10.4 µM; with A2780 (Homo sapiens, A2780, 96 h) it was 8.3 µM; in the series with A549 (Homo sapiens, A549, 96 h) it was 12 µM. Also, the IC50 in the series on DLD-1 (Homo sapiens, DLD-1, 96 h) was found to be 18.8 µM; with MCF7 (Homo sapiens, MCF7, 96 h), 7.7 µM; in series [3] (Homo sapiens, Lipo, 96 h) it was 11.6 µM; in the series with SW-1736 (Homo sapiens, SW-1736, 96 h), 20 µM.

On to `C=CCN(CC#C[C@@H](O)[C@]12CC[C@@H](C(=C)C)[C@@H]1[C@H]1CC[C@@H]3[C@@]4(C)CC[C@H](OC(C)=O)C(C)(C)[C@@H]4CC[C@@]3(C)[C@]1(C)CC2)CC=C` [listing 2 of 2 here], for which the IC50 is > 60 µM in the series on NIH3T3; 52 µM in series [1] (518a2); 47.9 µM in the series on 8505C (8505c); 32.8 µM in series [2] (a253); 12.4 µM in the series on A2780 (a2780); > 60 µM with A549 (Homo sapiens, A549, 96 h). Further, the IC50 in the series on DLD-1 (dld-1) worked out at 44.2 µM; in the series on MCF7 (mcf7), 15.7 µM; in [3] (Homo sapiens, Lipo, 96 h), 21.8 µM; in the series with SW-1736 (sw-1736), 30.2 µM.

For `C=C(C)[C@@H]1CC[C@]2([C@H](O)C#CCN(C)C)CC[C@]3(C)[C@H](CC[C@@H]4[C@@]5(C)CC[C@H](OC(C)=O)C(C)(C)[C@@H]5CC[C@]43C)[C@@H]12.Cl`, the IC50 in the series with NIH3T3 was found to be 5.8 µM; in series [1] (Homo sapiens, 518A2, 96 h), 7.2 µM; in the series with 8505C (Homo sapiens, 8505C, 96 h), 6.7 µM; in [2] (Homo sapiens, A253, 96 h), 6.4 µM; in the series on A2780 (Homo sapiens, A2780, 96 h) it was 4.9 µM; with A549 (Homo sapiens, A549, 96 h) it was 11.1 µM. The IC50 was found to be 12.9 µM in the series with DLD-1 (Homo sapiens, DLD-1, 96 h); 3.7 µM with MCF7 (Homo sapiens, MCF7, 96 h); 8.6 µM in series [3] (Homo sapiens, Lipo, 96 h); 6.5 µM in the series on SW-1736 (Homo sapiens, SW-1736, 96 h). In series [4], the solubility turned out to be 312 µg/mL.

The values above are taken from ChEMBL document CHEMBL2321859, “Cytotoxic betulin-derived hydroxypropargylamines trigger apoptosis” (Bioorg Med Chem, 2013).
